{"data": "Results pooled from the literature", "CSNK1D": "Casein kinase I isoform delta (CSNK1D, Homo sapiens, UniProt P48730)", "PLCD1": "1-phosphatidylinositol 4,5-bisphosphate phosphodiesterase delta-1 (PLCD1, Homo sapiens, UniProt P51178)", "HTR2B": "5-hydroxytryptamine receptor 2B (HTR2B, Homo sapiens, UniProt P41595)", "FLT3 F691L": "Receptor-type tyrosine-protein kinase FLT3 (FLT3, Homo sapiens, UniProt P36888, F691L)", "FLT3 ITD": "Receptor-type tyrosine-protein kinase FLT3 (FLT3, Homo sapiens, UniProt P36888, ITD)", "HTR2C": "5-hydroxytryptamine receptor 2C (HTR2C, Homo sapiens, UniProt P28335)", "note": "Compare with care: the assays were run in different laboratories. pIC50, pKd, pKi: −log10 of the molar value."}
{"Compound": "O=c1[nH]c(N2CCCC2)nc2ccccc12", "target": "CSNK1D", "test": "binding, SPR", "measurement": "pKd", "value": 4.36}
{"Compound": "CCOc1ccc(C(=O)CC(SCc2cccc(Br)c2)C(=O)O)cc1 (stereo not drawn)", "target": "PLCD1", "test": "ligand displacement, FP", "measurement": "pKi", "value": 3.20}
{"Compound": "CCCNC(=O)c1ccc2c3c1C(CC(F)(F)F)CN3CCNC2 (racemic)", "target": "HTR2B", "test": "ligand displacement, radioligand", "setting": "cell membranes", "measurement": "pKi", "value": 5.65}
{"Compound": "Oc1ccc(C2CNCCN2)cc1 (stereo not drawn)", "target": "CSNK1D", "test": "binding, SPR", "measurement": "pKd", "value": "< 4.30"}
{"Compound": "CCOc1ccc(C(=O)CC(SCc2ccc(Cl)cc2)C(=O)O)cc1 (stereo not drawn)", "target": "PLCD1", "test": "ligand displacement, FP", "measurement": "pKi", "value": 3.11}
{"Compound": "COc1cc2c3c(c1OC)-c1c(OC)ccc(-c4ccc(C#N)cc4)c1CC3N(C)CC2 (stereo not drawn)", "target": "HTR2B", "test": "ligand displacement, radioligand", "measurement": "pKi", "value": 6.07}
{"Compound": "Cc1n[nH]c2ccc3nc(-c4ccc(C(=O)NCCN(C)C)cc4)c4c(c3c12)CCCC4", "target": "FLT3 F691L", "test": "enzyme activity, inhibitor", "measurement": "pIC50", "value": 7.28}
{"Compound": "CCn1c2ccccc2c2cc(Nc3ccnc(NCCCN4CCOCC4)n3)ccc21", "target": "CSNK1D", "test": "binding, SPR", "measurement": "pKd", "value": "< 4.30"}
{"Compound": "Cc1n[nH]c2ccc3nc(-c4ccc(C(=O)NCCN(C)C)cc4F)c4c(c3c12)CCCC4", "target": "FLT3 F691L", "test": "enzyme activity, inhibitor", "measurement": "pIC50", "value": 7.14}
{"Compound": "N#Cc1ccc(O)cc1F", "target": "CSNK1D", "test": "binding, SPR", "measurement": "pKd", "value": "4.30 to 4.70"}
{"Compound": "C#CCOc1cccc(C(=O)CC(SCc2cccc(Br)c2)C(=O)O)c1 (stereo not drawn)", "target": "PLCD1", "test": "ligand displacement, FP", "measurement": "pKi", "value": 3.15}
{"Compound": "Brc1cnc2nccnc2c1", "target": "CSNK1D", "test": "binding, SPR", "measurement": "pKd", "value": "< 4.30"}
{"Compound": "Cc1n[nH]c2ccc3nc(-c4ccc(C(=O)N(C)CCN(C)C)cc4)c4c(c3c12)CCC(F)(F)C4", "target": "FLT3 ITD", "test": "enzyme activity, inhibitor", "measurement": "pIC50", "value": "< 6.00"}
{"Compound": "c1ccc(CNCc2ccc(CN3CCCNCCNCCCNCC3)cc2)nc1", "target": "CSNK1D", "test": "binding, SPR", "measurement": "pKd", "value": "< 4.30"}
{"Compound": "COc1cc2c3c(c1OC)-c1c(OC)ccc(N4CCOCC4)c1CC3N(C)CC2 (stereo not drawn)", "target": "HTR2C", "test": "cell-free assay, radioligand", "measurement": "pKi", "value": 5.57}
{"Compound": "Brc1ccc2nccnc2c1", "target": "CSNK1D", "test": "binding, SPR", "measurement": "pKd", "value": "< 4.30"}
{"Compound": "O=C(NCC1CC1)c1ccc(-c2nc3ccc4[nH]ncc4c3c3c2CCCC3)cc1", "target": "FLT3 ITD", "test": "enzyme activity, inhibitor", "measurement": "pIC50", "value": "< 6.00"}
{"Compound": "COc1cc2c3c(c1OC)-c1c(OC)ccc(O)c1CC3N(C)CC2 (stereo not drawn)", "target": "HTR2C", "test": "cell-free assay, radioligand", "measurement": "pKi", "value": 5.37}
{"Compound": "CN(C)CCNC(=O)c1ccc(-c2nc3ccc4[nH]ncc4c3c3c2CCCC3)cc1", "target": "FLT3 ITD", "test": "enzyme activity, inhibitor", "measurement": "pIC50", "value": 7.07}
{"Compound": "CN(C)C(=O)c1cc2cnc(Nc3ccc(C(=O)NCCCCCCOc4cccc5c4C(=O)N(C4CCC(=O)NC4=O)C5=O)cc3)nc2n1C1CCCC1 (stereo not drawn)", "target": "Ephrin type-B receptor 6 (EPHB6, Homo sapiens, UniProt O15197)", "test": "binding, competition with immobilised ligand", "measurement": "pKd", "value": "> 6.70"}
{"Compound": "CCOc1ccc(C(=O)CC(SCc2ccc(Cl)cc2)C(=O)O)cc1OCC (stereo not drawn)", "target": "PLCD1", "test": "ligand displacement, FP", "measurement": "pKi", "value": "< 3.00"}
{"Compound": "O=C(NCCN1CCCCC1)c1ccc(-c2nc3ccc4[nH]ncc4c3c3c2CCCC3)cc1", "target": "FLT3 ITD", "test": "enzyme activity, inhibitor", "measurement": "pIC50", "value": 6.13}
{"Compound": "CCOC(=O)c1cc(-c2ccc(OCC)cc2)oc1-c1ccc(Cl)cc1", "target": "PLCD1", "test": "ligand displacement, FP", "measurement": "pKi", "value": "< 4.00"}
{"Compound": "CN(C)CCNC(=O)c1ccc(-c2nc3ccc4[nH]ncc4c3c3c2CCCCC3)c(F)c1", "target": "Receptor-type tyrosine-protein kinase FLT3 (FLT3, Homo sapiens, UniProt P36888, D835Y)", "test": "enzyme activity, inhibitor", "measurement": "pIC50", "value": 8.15}
{"Compound": "COc1ccccc1C(=O)CC(SCc1ccc(Cl)cc1)C(=O)O (stereo not drawn)", "target": "PLCD1", "test": "ligand displacement, FP", "measurement": "pKi", "value": "< 3.00"}
{"Compound": "c1ccc(-c2oc3ncnc(NCCCN4CCOCC4)c3c2-c2ccccc2)cc1", "target": "CSNK1D", "test": "binding, SPR", "measurement": "pKd", "value": "< 4.30"}
{"Compound": "CCOc1ccc(C(=O)CC(SCc2ccc(Br)cc2)C(=O)O)cc1 (stereo not drawn)", "target": "PLCD1", "test": "ligand displacement, FP", "measurement": "pKi", "value": "< 3.00"}
{"Compound": "O=C(O)c1cc(-c2ccc(-c3ccc(Cl)s3)cc2)c2ccc(-c3ccc(C(F)(F)F)cc3)cc2c1", "target": "HTR2C", "test": "cell-free assay, radioligand", "measurement": "pKi", "value": 6.04}
{"Compound": "COCCNC(=O)c1ccc(-c2nc3ccc4[nH]ncc4c3c3c2CCCC3)cc1", "target": "FLT3 ITD", "test": "enzyme activity, inhibitor", "measurement": "pIC50", "value": 6.18}
{"Compound": "CCOc1ccc(C(=O)CC(SCc2ccc(Cl)cc2)C(=O)OC)cc1 (stereo not drawn)", "target": "PLCD1", "test": "ligand displacement, FP", "measurement": "pKi", "value": "< 3.00"}
